# KLK5 inh: human KLK5 protease inhibitors, primary screen, biochemical, 1536-well; Kallikrein-5 (Homo sapiens), Q9Y337; recombinant hK5, fluorogenic AMC substrate cleavage; inhibition, % at 5 µM; 0.59% of 210,000 active;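 active = inhibition of 40% or more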;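 note: 0% = enzyme controls without compound and 100% = no-enzyme blanks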
# Target sequence (Q9Y337 67-293 limits assumed): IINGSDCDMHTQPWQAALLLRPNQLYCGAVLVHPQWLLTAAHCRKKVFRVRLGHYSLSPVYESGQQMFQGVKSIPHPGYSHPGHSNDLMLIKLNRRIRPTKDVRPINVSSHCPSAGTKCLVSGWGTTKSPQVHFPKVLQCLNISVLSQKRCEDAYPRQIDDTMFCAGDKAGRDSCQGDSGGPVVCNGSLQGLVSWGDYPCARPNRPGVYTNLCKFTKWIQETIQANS
# FXIIa inh 1536: human FXIIa protease inhibitors, primary screen, biochemical, 1536-well; inhibition, % at 5 µM; 0.3% of 220,000 active; Coagulation factor XII (Homo sapiens), P00748; purified FXIIa, Boc-QGR-AMC fluorogenic substrate, 2 h; in the data active = inhibition above about 40%;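 note: 0% = enzyme with no compound and 100% = blank without enzyme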
# Thrombin inh: human alpha-thrombin inhibitors, primary screen, counter-screen for coagulation protease inhibitor project, biochemical, 1536-well, fluorogenic AMC substrate; Prothrombin (Homo sapiens), P00734; Boc-VPR-AMC fluorogenic substrate cleavage; 0.26% of 220,000 active; inhibition, % at 5 µM;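 active = inhibition at or above 40%; inactive = inhibition below 40%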;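 note: 0% = enzyme with no compound and 100% = wells without enzyme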
#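 Material: Human alpha-thrombin protein | Buffer or medium: pH 7.5 Tris-saline with Tween 20 | Reagent: Boc-VPR-AMC substrate, 15 µM final | Schedule: Reaction at ambient temperature | Detection: AMC fluorescence at 355 nm excitation and 460 nm emission | Evaluation: Percent inhibition scaled between no-compound controls and no-enzyme blanks | Controls: no-compound enzyme wells and no-enzyme blanks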
# m-calpain inh: inhibitors of pig calpain II, primary screen, biochemical, fluorogenic peptide substrate, 1536-well; purified calpain II, 30 min; inhibition, % at 16 µM; 0.37% of 220,000 active; AID 1236, 2008;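 active = inhibition above about 50%, limit read from the data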
# FXIa inh 1536: human FXIa protease inhibitors, primary screen, biochemical, 1536-well; purified FXIa, Boc-Glu-Ala-Arg-AMC fluorogenic substrate; inhibition, % at 5 µM; 0.14% of 220,000 active;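 active = inhibition of at least 40%; inactive = inhibition below 40%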;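 note: fluorescence of freed AMC excited at 355 nm; 0% = enzyme without compound and 100% = no enzyme blank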
# Active calls of the source: *; i = inactive; nt = not tested or not shown; ! = a repeat was not active. Shown are actives, neighbours in structure and some others; about 1.4% of the full set was active somewhere.
SMILES,KLK5 inh,FXIIa inh 1536,Thrombin inh,m-calpain inh,FXIa inh 1536
COc1ccc(NC(=O)COC(=O)C23CC4CC(CC(Cl)(C4)C2)C3)c(OC)c1,-0.7,12.1,-3.3,20.9,-0.4
CCOC(=O)CSc1nc(C)[nH]c1[N+](=O)[O-],-5.0,2.6,6.1,-0.8,-3.1
O=c1c2c(nc3cc(-c4cccc(F)c4)[nH]n13)CCC2,11.3,7.1,1.3,-242.9,2.6
Nc1ncnc2nc(SCCN3CCCCC3)[nH]c12,-18.1,-2.8,76.2*,6.0,-10.3
CC(C)CNC(=O)CSc1nnc2ccccn12,-3.1,5.0,4.8,-10.0,-7.5
CCOC(=O)c1cccc(NC(=O)CCS(=O)(=O)c2ccc(Br)s2)c1,20.9,6.8,5.8,-31.5,-5.6
Cc1nnc(NC(=O)c2cccc(F)c2)s1,43.9*,15.9,6.6,9.1,3.5
O=C(O)c1cccc(NC(=S)N/N=C/c2ccccc2OCc2ccc(Br)cc2)c1,2.6,1.8,6.0,-5.8,-0.3
O=C(Cc1ccccc1Cl)Nc1cccc(S(=O)(=O)N2CCOCC2)c1,-9.1,-1.7,-5.7,-1.7,-3.6
CC(C)Cn1c(Br)nc2c1c(=O)n(CCC#N)c(=O)n2C,15.2,17.1,-7.1,-25.5,-5.0
CCOCC(=O)Nc1ccccc1C(=O)O,-0.4,5.9,-8.3,1.8,-4.6
Cc1cccc(Oc2ccc(Cl)cc2N)c1,0.4,7.7,1.5,50.3*,3.1
C=CCNc1nc(NC(C)(C)CO)nc(OC)n1,-8.7,30.4,-0.2,10.2,46.0*
Cc1c(C(=O)N2CCOCC2)sc2ncnc(N3CCc4ccccc4C3)c12,7.5,45.2*,1.7,15.0,16.5
CC1C(c2ccccc2)=NNc2nc3c(c(=O)n(C)c(=O)n3C)n21 (configuration not stated),7.0,8.3,2.5,-65.5,2.9
CC12CCC(C(=O)N3CCN(c4ccccc4)CC3)(CC1=O)C2(C)C (configuration not stated),54.3*,1.7,7.7,8.4,5.1
COc1cc(/C=N/NC(=O)CSc2ccccn2)ccc1O,1.5,5.5,0.8,-0.3,-3.4
CCOC(=O)c1cc2c(ccc3ccccc32)oc1=O,-12.2,-1.4,-36.0,i,-5.8
COc1ccc(Nc2n[nH]c(C)c2[N+](=O)[O-])cc1,4.8,10.5,-1.1,-9.9,1.7
Cc1ccc(C(=O)N(Cc2ccccc2)C(C)(C)C)cc1C,-2.8,-1.5,-8.3,50.0*,-6.4
Cc1ccc(S(=O)(=O)ON2C(=O)c3cccc4cccc(c34)C2=O)cc1,-18.4,-4.3,-9.5,-155.2,-2.6
COc1ccc(C2N3CC4(C)CN2CC(C)(C3)C4O)cc1OC (configuration not stated),-9.8,5.6,-4.7,-5.2,-5.5
Cn1nc(C(F)(F)F)c(-c2ccccc2)c1NC(=O)CCC(=O)O,43.2*,30.2,30.8,4.5,26.7
CCSc1ccccc1C(=O)NCCCn1ccnc1,43.2*,20.5,3.1,11.4,-4.8
O=C(NCc1cccs1)c1cccc(Nc2nc3ccc(Br)cc3[nH]2)c1,30.5,11.7,11.0,55.2*,12.9
SMILES,KLK5 inh,FXIIa inh 1536,Thrombin inh,m-calpain inh,FXIa inh 1536
O=C(CCCN1C(=O)c2ccccc2C1=O)N1CCC(c2ccccc2)C1 (configuration not stated),13.2,-5.4,-2.7,50.6*,-24.5
Cc1ccc(-c2[nH]nc3c2C(c2ccoc2)C(C#N)=C(N)O3)cc1C (configuration not stated),61.8*,-3.2,-2.4,2.9,-4.9
COc1ccc(N2C(=O)CC(Nc3cccc([N+](=O)[O-])c3)C2=O)cc1 (configuration not stated),41.6*,44.4*,16.9,18.6,18.2
Cc1ccc(C(=O)NCC(=O)OC(C)C(=O)Nc2ccc(N3CCOCC3)cc2)s1 (configuration not stated),77.1*,82.5*,5.1,10.2,43.8*
O=C(CNCc1ccccn1)Nc1cc(C(F)(F)F)ccc1N1CCOCC1,38.5,41.3*,9.2,15.9,29.6
COc1ccc(C2N(c3ccccc3)CCN2c2ccccc2)cc1O,18.5,45.8*,8.6,-4.2,33.9
O=C(O)c1cccc(NC(=S)N/N=C/c2ccccc2OCc2cccc(Br)c2)c1,-0.3,1.5,2.3,55.8*,-3.0
Cc1cc(NS(=O)(=O)c2ccc(N3C(=O)C4C5C=CC(C5)C4C3=O)cc2)nc(C)n1 (configuration not stated),-9.8,4.5,0.2,-7.7,66.8*
CCCCn1c2ccc(F)cc2c2nnc(NN)nc21,0.3,9.6,0.9,-2.7,-1.0
COc1cc([N+](=O)[O-])ccc1-c1ccc(/C=N/NC(=O)c2ccccc2O)o1,-2.5,6.6,0.5,53.5*,-0.3
Cc1csc(NC(=O)Cc2c[nH]c3ccccc23)n1,12.0,40.5*,-3.7,8.5,-7.8
Cc1sc2ncnc(OCC(=O)NC3CCS(=O)(=O)C3)c2c1C (configuration not stated),102.8*,24.1,28.6,6.5,19.6
CCCN1CCN(C(=O)Nc2ccc(OCC)cc2)CC1,nt,8.1,-2.6,11.2,-1.6
CC(C)CCN(C(=S)NC(=O)C1CCCCC1)c1c(N)n(Cc2ccccc2)c(=O)[nH]c1=O,10.0,16.7,13.3,63.7*,8.5
CCCN(CCC)C(=O)CP(=O)(c1ccccc1)c1ccccc1,-10.3,1.4,-0.8,-20.9,-4.4
O=C(O)c1ccc(N/C(=N\S(=O)(=O)c2ccc(Cl)cc2)c2ccccc2)cc1,19.5,63.5*,15.5,-14.9,44.0*
Nc1cc(S(=O)(=O)N2CCCCC2)ccc1Oc1ccc(Cl)cc1,-16.7,-5.1,4.9,63.5*,-4.2
COC(=O)C1=C(C)NC(C)=C(C(=O)OC)C1c1ccc(OC(=O)c2ccco2)cc1,-69.1,6.3,2.5,-194.8,0.5
Cc1nnc(NN)n(N)c1=O,15.1,-0.7,-9.3,-5.0,-15.9
COc1ccc(S(=O)(=O)n2nc(OC(=O)c3ccccc3)cc2N)cc1,50.8*,22.7,4.1,10.8,35.1
CCOC(=O)CCn1c2nc(C)cc(C)c2c(=O)n1-c1ccccc1,-16.1,17.3,4.0,i,2.8
Cn1nccc1CNC(=O)c1c(Cl)cnn1C,-13.5,6.6,-1.9,3.6,4.1
Clc1cccc(Cl)c1Cn1cnc2c(NCc3ccco3)ncnc21,61.2*,-6.1,14.2,7.8,2.7
CCc1oc2ccccc2c1C(=O)c1cc(Br)c(O)c(Br)c1,-2.1,5.6,-6.2,55.4*!,-3.9
COC(=O)CN(C)C(=O)CC1C(=O)NCCN1CC(C)(C)C (configuration not stated),-3.2,5.3,-2.4,-36.2,-1.6
Cc1cccc(N2CC(O)(c3cccs3)[N+]3=C2CCCC3)c1 (configuration not stated),-3.1,nt,-6.7,-15.1,-4.9

# Screening data as filed in PubChem.
